Paper PMC3717983 (Journal of medicinal chemistry, 2013)
Read-outs that look alike come from different tables or passages of the source. Marks after values point to notes of the source that are not given here.

Experiments:
Assay type in all cases: biochemical
R93A thrombin = R93A thrombin (Homo sapiens, UniProt P00734, R452A); experiment: Inhibition of recombinant thrombin, S2238 hydrolysis assay; conditions: overnight 25 °C
Outline: (§1)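 Recombinant wild-type and Ala-mutant thrombins were made in […] form by PCR mutagenesis, expressed in BHK cells, HPC4 immunoaffinity-purified and activated. Active-site concentration came from amidolytic assay and antithrombin titration. Enzyme (1.5–7.5 nM final) was incubated with test compound overnight at 25 °C in pH 7.4 Tris buffer. S2238 was added and initial rate read at 405 nm. At least 9–10 concentrations were fitted by logistic equation for apparent IC50, HS, Y0 and YM. Mutant IC50 is expressed relative to recombinant wild type.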

R173A thrombin = R173A thrombin (Homo sapiens, UniProt P00734, R541A); experiment: as above; conditions: overnight 25 °C
Outline: as §1

R233A thrombin = R233A thrombin (Homo sapiens, UniProt P00734, R608A); experiment: as above
Outline: as §1

human plasma [1] = experiment: Human plasma clotting assay, prothrombin time; conditions: citrated human plasma
Outline: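 PT on a fibrometer using a one-stage recalcification assay. Test compound or vehicle was mixed with citrated human plasma and incubated 30 s at 37 °C. Pre-warmed reconstituted thromboplastin was then added and clotting time recorded. Run in duplicate. A quadratic trend line gave the concentration that doubles PT.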

[2] = molecular target: recombinant wild-type thrombin (rWT) (Homo sapiens, UniProt P00734); experiment: Inhibition of recombinant thrombin, S2238 hydrolysis assay; conditions: overnight 25 °C
Outline: as §1

K235A thrombin = K235A thrombin (Homo sapiens, UniProt P00734, K610A); experiment: as above; conditions: overnight 25 °C
Outline: as §1

K236A thrombin = K236A thrombin (Homo sapiens, UniProt P00734, K611A); experiment: as above; conditions: overnight 25 °C
Outline: as §1

R126A thrombin = R126A thrombin (Homo sapiens, UniProt P00734, R486A); experiment: as above; conditions: overnight 25 °C
Outline: as §1

human plasma [3] = experiment: Human plasma clotting assay, activated partial thromboplastin time
Outline: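 APTT on a fibrometer using a one-stage recalcification assay. Citrated human plasma, test compound or vehicle, and pre-warmed 0.2% ellagic acid were mixed and incubated 4 min. Clotting was started with 25 mM CaCl2 at 37 °C and clotting time recorded. Run in duplicate. A quadratic trend line gave the concentration that doubles APTT.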

human α-thrombin [4] = molecular target: T1, human α-thrombin (Homo sapiens, UniProt P00734)
Outline: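 Human α-thrombin (5 nM) was preincubated with fixed test compound concentrations (0–9.90 μM), either overnight at 25 °C or 2 h at 37 °C, in 20 mM Tris-HCl pH 7.4 with 100 mM NaCl, 2.5 mM CaCl2 and 0.1% PEG8000. Initial rates of Spectrozyme TH hydrolysis (2–80 μM) were read at 405 nm, at under 10% substrate consumption. Standard Michaelis-Menten fit gave KM and VMAX.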

K240A thrombin = K240A thrombin (Homo sapiens, UniProt P00734, K615A); experiment: Inhibition of recombinant thrombin, S2238 hydrolysis assay; conditions: overnight 25 °C
Outline: as §1

R165A thrombin = R165A thrombin (Homo sapiens, UniProt P00734, R533A); experiment: as above; conditions: overnight 25 °C
Outline: as §1

K169A thrombin = K169A thrombin (Homo sapiens, UniProt P00734, K537A); experiment: as above; conditions: overnight 25 °C
Outline: as §1

R101A thrombin = R101A thrombin (Homo sapiens, UniProt P00734, R461A); experiment: as above; conditions: overnight 25 °C
Outline: as §1

R175A thrombin = R175A thrombin (Homo sapiens, UniProt P00734, R543A); experiment: as above; conditions: overnight 25 °C
Outline: as §1

human α-thrombin [5] = molecular target: T1, human α-thrombin; conditions: for logIC50 / HS (Hill slope): pH 7.4, 25 °C, Spectrozyme TH; for fold decrease in potency from 9a: ratio of IC50s
human α-thrombin [6] = molecular target: T1, human α-thrombin; experiment: Thrombin inhibition by 9a in presence of exosite 1 or exosite 2 ligands
R97A thrombin = R97A thrombin (Homo sapiens, UniProt P00734, R456A); experiment: Inhibition of recombinant thrombin, S2238 hydrolysis assay; conditions: overnight 25 °C
Outline: as §1

[7] = [9a] 0.63 μM, 2 hr incubation at 37°C
[8] = [9a] 0.63 μM, overnight incubation at 25°C
[9] = [9a] 1.53 μM, 2 hr incubation at 37°C
[10] = [9a] 1.80 μM, overnight incubation at 25°C
[11] = [9a] 3.60 μM, 2 hr incubation at 37°C
[12] = [9a] 3.60 μM, overnight incubation at 25°C
[13] = [9a] 9.90 μM, 2 hr incubation at 37°C
[14] = Heparin (UFH) 4.2 μM, overnight 25 °C
[15] = Heparin (UFH) 25.0 μM, overnight 25 °C
[16] = Heparin (UFH) 42.6 μM, overnight 25 °C
[17] = Hirugen peptide (HirP) 5 nM, overnight 25 °C
[18] = Hirugen peptide (HirP) 15 nM, overnight 25 °C
[19] = Octasaccharide H8 1.0 μM, overnight 25 °C
[20] = Octasaccharide H8 3.0 μM, overnight 25 °C
[21] = Octasaccharide H8 10 μM, overnight 25 °C
[22] = Octasaccharide H8 20 μM, overnight 25 °C
[23] = γ′-Fibrinogen peptide (FibP) 0.2 μM, overnight 25 °C
[24] = γ′-Fibrinogen peptide (FibP) 0.65 μM, overnight 25 °C
[25] = γ′-Fibrinogen peptide (FibP) 2.0 μM, overnight 25 °C
[26] = γ′-Fibrinogen peptide (FibP) 6.5 μM, overnight 25 °C

CCOC(=O)c1c(C)oc2cc(OC)c(OCc3oc4cc(OC)c(OCc5oc6cc(OC)c(OS(=O)(=O)[O-])cc6c5C(=O)OCC)cc4c3C(=O)OCC)cc12.[Na+] [9a]
HS (R93A thrombin): 1.8 ± 0.3 | ΔY (R93A thrombin): 66 ± 6% | HS (R173A thrombin): 2.4 ± 0.7 | ΔY (R173A thrombin): 62 ± 8% | fold loss in potency (defect) vs recombinant wild-type (R233A thrombin; Arg233Ala thrombin): ~ 3 fold | ΔY (R233A thrombin; R233A, overnight 25 °C): 44 ± 2% | concentration required for a 2-fold increase in PT (human plasma [1]): 568 µM | HS [2]: 3.4 ± 0.5 ^b | ΔY [2]: 49 ± 2% | ΔY (K235A thrombin): 50 ± 1% | HS (K236A thrombin): 3.0 ± 0.3 | ΔY (K236A thrombin): 52 ± 1% | HS (R126A thrombin): 1.8 ± 0.5 | ΔY (R126A thrombin): 65 ± 11% | times less potent in plasma anticoagulation than sulfated LMWLs (human plasma [3]; LMWLs from ref 15): 10 times | concentration required for a 2-fold increase in APTT (human plasma [3]; citrated human plasma): 139 µM | reduction in KM and VMAX (human α-thrombin [4]; 25 °C): 0.86–1.2 fold per μM | reduction in KM and VMAX (human α-thrombin [4]; 37 °C): 0.4–0.6 fold per μM | Km (human α-thrombin [4]; [9a] 0.36 μM, overnight incubation at 25°C): 11.1 ± 2.5 µM | Km (human α-thrombin [4]; [7]): 6.7 ± 2.3 µM | VMAX (human α-thrombin [4]; [7]): 72 ± 8 mAU/min | Km (human α-thrombin [4]; [8]): 7.7 ± 1.3 µM | VMAX (human α-thrombin [4]; [8]): 69 ± 3 mAU/min | Km (human α-thrombin [4]; [9]): 2.2 ± 0.8 µM | VMAX (human α-thrombin [4]; [9]): 30 ± 2 mAU/min | Km (human α-thrombin [4]; [10]): 3.2 ± 0.5 µM | VMAX (human α-thrombin [4]; [10]): 35 ± 1 mAU/min | Km (human α-thrombin [4]; [11]): 2.7 ± 0.6 µM | VMAX (human α-thrombin [4]; [11]): 25 ± 1 mAU/min | Km (human α-thrombin [4]; [12]): 3.1 ± 0.6 µM | VMAX (human α-thrombin [4]; [12]): 19 ± 1 mAU/min | Km (human α-thrombin [4]; [13]): 1.9 ± 0.6 µM | VMAX (human α-thrombin [4]; [13]): 15 ± 0.8 mAU/min | mechanism of thrombin inhibition (human α-thrombin [4]; both incubation conditions): primarily uncompetitive | HS (K240A thrombin): 2.3 ± 0.4 | ΔY (K240A thrombin): 49 ± 3% | HS (R165A thrombin): 1.1 ± 0.3 | ΔY (R165A thrombin): 61 ± 8% | HS (K169A thrombin): 2.1 ± 0.2 | ΔY (K169A thrombin): 59 ± 3% | HS (R101A thrombin): 2.1 ± 0.6 | ΔY (R101A thrombin): 55 ± 6% | ΔY (R175A thrombin): 37 ± 3% | logIC50 (human α-thrombin [5]): −6.17 ± 0.03 | logIC50 (human α-thrombin [6]; 0 μM competitor): −6.17 ± 0.03 | ΔY (human α-thrombin [6]; 0 μM competitor): 79 ± 9% | HS (human α-thrombin [6]; [14]): 2.2 ± 0.4 | ΔY (human α-thrombin [6]; [14]): 71 ± 7% | HS (human α-thrombin [6]; Heparin (UFH) 12.8 μM, overnight 25 °C): 1.8 ± 0.2 | HS (human α-thrombin [6]; [15]): 1.7 ± 0.2 | ΔY (human α-thrombin [6]; [15]): 81 ± 10% | HS (human α-thrombin [6]; [16]): 1.2 ± 0.2 | ΔY (human α-thrombin [6]; [16]): ~90 ^c % | ΔY (human α-thrombin [6]; Hirugen peptide (HirP) 3 nM, overnight 25 °C): 44 ± 2% | HS (human α-thrombin [6]; [17]): 2.4 ± 0.3 | ΔY (human α-thrombin [6]; [17]): 46 ± 2% | HS (human α-thrombin [6]; [18]): 3.0 ± 0.7 | ΔY (human α-thrombin [6]; [18]): 43 ± 1% | HS (human α-thrombin [6]; [19]): 2.3 ± 0.3 | ΔY (human α-thrombin [6]; [19]): 58 ± 3% | HS (human α-thrombin [6]; [20]): 2.6 ± 0.6 | ΔY (human α-thrombin [6]; [20]): 54 ± 4% | HS (human α-thrombin [6]; [21]): 2.8 ± 0.4 | ΔY (human α-thrombin [6]; [21]): 50 ± 2% | HS (human α-thrombin [6]; [22]): 2.6 ± 0.5 | ΔY (human α-thrombin [6]; [22]): 49 ± 2% | HS (human α-thrombin [6]; [23]): 2.4 ± 0.3 | ΔY (human α-thrombin [6]; [23]): 73 ± 8% | HS (human α-thrombin [6]; [24]): 2.1 ± 0.3 | ΔY (human α-thrombin [6]; [24]): 71 ± 8% | HS (human α-thrombin [6]; [25]): 3.3 ± 0.6 | ΔY (human α-thrombin [6]; [25]): 67 ± 4% | HS (human α-thrombin [6]; [26]): 2.1 ± 0.6 | ΔY (human α-thrombin [6]; [26]): 65 ± 7% | HS (R97A thrombin): 2.6 ± 0.5 | ΔY (R97A thrombin): 47 ± 3%

CCOC(=O)c1c(C)oc2cc(OC)c(OCc3oc4cc(OC)c(OCc5oc6cc(OC)c(OS(=O)(=O)[O-])cc6c5C(=O)OC)cc4c3C(=O)OCC)cc12.[Na+] [9b]
HS (Hill slope) (human α-thrombin [5]): 1.0 ^c | logIC50 (human α-thrombin [5]): −5.69 ± 0.13

CCOC(=O)c1c(C)oc2cc(OC)c(OCc3oc4cc(OC)c(OCc5oc6cc(OC)c(OS(=O)(=O)[O-])cc6c5C(=O)OC(C)(C)C)cc4c3C(=O)OCC)cc12.[Na+] [9c]
HS (Hill slope) (human α-thrombin [5]): 2.1 ± 0.5 | logIC50 (human α-thrombin [5]): −3.78 ± 0.07

CCOC(=O)c1c(C)oc2cc(OC)c(OCc3oc4cc(OC)c(OCc5oc6cc(OC)c(OS(=O)(=O)[O-])cc6c5C(=O)OCCOC)cc4c3C(=O)OCC)cc12.[Na+] [9d]
fold decrease in potency from 9a (human α-thrombin [5]): > 500 fold

CCOC(=O)c1c(C)oc2cc(OC)c(OCc3oc4cc(OC)c(OCc5oc6cc(OCC)c(OS(=O)(=O)[O-])cc6c5C(=O)OCC)cc4c3C(=O)OCC)cc12.[Na+] [9f]
HS (Hill slope) (human α-thrombin [5]): 2.3 ± 1.2 | logIC50 (human α-thrombin [5]): −5.23 ± 0.11 | fold decrease in potency from 9a (human α-thrombin [5]): 8.6 fold

CCOC(=O)c1c(C)oc2cc(OC)c(OCc3oc4cc(OC)c(OCc5oc6cc(OC(C)C)c(OS(=O)(=O)[O-])cc6c5C(=O)OCC)cc4c3C(=O)OCC)cc12.[Na+] [9g]
logIC50 (human α-thrombin [5]): ~ −4.0 ^d | fold decrease in potency from 9a (human α-thrombin [5]): 148 fold
